Results from ChEMBL document CHEMBL1122581, “Antiviral activity of C-5 substituted tubercidin analogues” (1984).
Values after ≈ are worked out from the molar mass of the structure shown.

What was measured:
Assay type in all cases: functional
[1] = species: Oryctolagus cuniculus; test: Concentration required to cause a microscopically detectable alteration in cell morphology in primary rabbit kidney cell cultures.; details: read-out: Min cytotoxic concentration
Procedure, shortened: (§1)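 Uninfected cell monolayers were run in parallel with the antiviral assays and exposed to compound for the same period as the infected cultures. The end point was the lowest concentration giving a microscopically detectable disruption of normal cell morphology.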

[2] = test system: Sindbis virus; test: Concentration required to reduce sindbis virus induced cytopathogenicity by 50% in vero cell cultures.
[3] = test system: Coxsackievirus B4; test: Concentration required to reduce coxsackie virus B4 induced cytopathogenicity by 50% in vero cell cultures.; details: Enterovirus B
[4] = test system: Vero; test: Concentration required to cause a microscopically detectable alteration in cell morphology in vero cell cultures.; details: Chlorocebus sabaeus, read-out: Min cytotoxic concentration; procedure, shortened: as §1
[5] = test system: Vesicular stomatitis virus; test: Concentration required to reduce vesicular stomatitis virus induced cytopathogenicity by 50% in primary rabbit kidney cell cultures.
[6] = test system: Human alphaherpesvirus 2; test: Concentration required to reduce HSV-2 (G) induced cytopathogenicity by 50% in primary rabbit kidney cell cultures.
[7] = test system: Poliovirus 1; test: Concentration required to reduce polio virus type 1 induced cytopathogenicity by 50% in HeLa cell cultures.; details: Enterovirus C
[8] = test system: Coxsackievirus B4; test: Concentration required to reduce coxsackie virus 4 induced cytopathogenicity by 50% in HeLa cell cultures.; details: Enterovirus B
[9] = test system: L1210; test: Dose required to inhibit proliferation of L-1210 Cells by 50%; details: Mus musculus, read-out: ID50 (the source's name)
Procedure, shortened: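 Inhibition of proliferation of murine leukemia L-1210 cells in exponential growth phase. ID50 is the dose inhibiting cell proliferation by 50%, given plus or minus standard deviation.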

[10] = test system: Human alphaherpesvirus 1; test: Concentration required to reduce HSV-1 (KOS) induced cytopathogenicity by 50% in primary rabbit kidney cell cultures.
[11] = test system: Vesicular stomatitis virus; test: Concentration required to reduce vesicular stomatitis virus induced cytopathogenicity by 50% in HeLa cell cultures.
[12] = test system: HeLa; test: Concentration required to cause a microscopically detectable alteration in cell morphology in HeLa cell cultures.; details: Homo sapiens, read-out: Min cytotoxic concentration; procedure, shortened: as §1
[13] = test system: Mammalian orthoreovirus 1; test: Concentration required to reduce reovirus type 1 induced cytopathogenicity by 50% in vero cell cultures.
[14] = test system: Human respirovirus 3; test: Concentration required to reduce parainfluenza virus type 3 induced cytopathogenicity by 50% in vero cell cultures.

Row | SMILES | MCC [1] [µg/mL] | MIC [2] [µg/mL] | MIC [3] [µg/mL] | MCC [4] [µg/mL] | MIC [5] [µg/mL] | MIC [6] [µg/mL] | MIC [7] [µg/mL] | MIC [8] [µg/mL] | IC50 [9] [µg/mL] | MIC [10] [µg/mL] | MIC [11] [µg/mL] | MCC [12] [µg/mL] | MIC [13] [µg/mL] | MIC [14] [µg/mL]
1 | C/C=C/Cc1cn(C2O[C@H](CO)[C@@H](O)[C@H]2O)c2ncnc(N)c12 (some centres undefined) | 200 | > 40 | 2 (≈ 6.24 µM) | 100 | > 40 | 150 (≈ 468 µM) | 0.2 (≈ 0.624 µM) | 0.2 (≈ 0.624 µM) | 0.63 (≈ 1.97 µM) | 20 (≈ 62.4 µM) | 0.07 (≈ 0.219 µM) | 1 | 2 (≈ 6.24 µM) | > 1
2 | CCCCc1cn(C2O[C@H](CO)[C@@H](O)[C@H]2O)c2ncnc(N)c12 (some centres undefined) | 40 | > 40 | > 40 | > 100 | > 40 | > 40 | > 40 | > 40 | 81.6 (≈ 253 µM) | > 40 | > 40 | > 40 | > 40 | 20 (≈ 62 µM)
3 | Nc1ncnc2c1c(Br)cn2[C@@H]1O[C@H](CO)[C@@H](O)[C@H]1O | 1 | > 0.4 | > 0.4 | 0.4 | > 1 | > 1 | > 0.4 | > 0.4 | 0.587 (≈ 1.7 µM) | > 1 | > 0.4 | 1 | > 0.4 | > 0.4
4 | Nc1nccc2c1ncn2[C@@H]1C[C@H](CO)[C@H](O)C1O (some centres undefined) | > 200 | 20 (≈ 75.7 µM) | 2 (≈ 7.57 µM) | > 100 | 0.07 (≈ 0.265 µM) | 300 (≈ 1140 µM) | > 400 | > 400 | – | > 400 | 0.7 (≈ 2.65 µM) | > 400 | 2 (≈ 7.57 µM) | 2 (≈ 7.57 µM)
5 | Nc1ncnc2c1c(Cl)cn2[C@@H]1O[C@H](CO)[C@@H](O)[C@H]1O | 4 | > 1 | > 1 | 4 | > 1 | > 1 | 1 (≈ 3.33 µM) | > 0.4 | 0.014 (≈ 0.0466 µM) | > 1 | > 1 | 4 | 0.7 (≈ 2.33 µM) | > 1
6 | Nc1ncnc2c1c(I)cn2[C@@H]1O[C@H](CO)[C@@H](O)[C@H]1O [IODOTUBERCIDIN] | 1 | > 0.4 | > 0.4 | 1 | > 0.4 | > 1 | > 0.4 | > 0.4 | 1.25 (≈ 3.19 µM) | 0.02 (≈ 0.051 µM) | > 0.4 | 1 | > 0.4 | > 0.4
7 | NC(=O)c1ncn([C@@H]2O[C@H](CO)[C@@H](O)[C@H]2O)n1 [RIBAVIRIN] | > 400 | 150 (≈ 614 µM) | > 400 | > 400 | 70 (≈ 287 µM) | > 400 | 7 (≈ 28.7 µM) | 20 (≈ 81.9 µM) | 3.18 (≈ 13 µM) | > 400 | 4 (≈ 16.4 µM) | > 400 | 20 (≈ 81.9 µM) | 20 (≈ 81.9 µM)
8 | NC(=O)c1cn([C@@H]2O[C@H](CO)[C@@H](O)[C@H]2O)c2ncnc(N)c12 [SANGIVAMYCIN] | > 10 | 0.2 (≈ 0.647 µM) | 0.02 (≈ 0.0647 µM) | 0.4 | 0.02 (≈ 0.0647 µM) | 0.07 (≈ 0.226 µM) | 0.07 (≈ 0.226 µM) | > 0.04 | 0.019 (≈ 0.0614 µM) | 0.07 (≈ 0.226 µM) | 0.04 (≈ 0.129 µM) | 0.4 | > 0.1 | 0.02 (≈ 0.0647 µM)
9 | N#Cc1cn([C@@H]2O[C@H](CO)[C@@H](O)[C@H]2O)c2ncnc(N)c12 [TOYOCAMYCIN] | > 0.04 | > 0.01 | > 0.01 | 0.04 | > 1 | 0.07 (≈ 0.24 µM) | > 0.01 | > 0.01 | 0.006 (≈ 0.0206 µM) | > 0.04 | 0.07 (≈ 0.24 µM) | > 0.4 | > 0.01 | > 0.01
10 | Nc1ncnc2c1ccn2[C@@H]1O[C@H](CO)[C@@H](O)[C@H]1O [TUBERCIDIN] | 0.4 | 0.2 (≈ 0.751 µM) | 0.2 (≈ 0.751 µM) | 0.4 | 0.007 (≈ 0.0263 µM) | 0.2 (≈ 0.751 µM) | 0.007 (≈ 0.0263 µM) | 0.2 (≈ 0.751 µM) | 0.04 (≈ 0.15 µM) | 0.07 (≈ 0.263 µM) | 0.007 (≈ 0.0263 µM) | 0.4 | 0.07 (≈ 0.263 µM) | 0.07 (≈ 0.263 µM)
